proCasp3 act = activators of human procaspase-3 D3A mutant, primary screen, biochemical, absorbance, PC-3 D3A mutant, single concentration; activation, % at 8.5 µM; 330,000 tested, 0.11% active; recombinant procaspase-3 D3A, Ac-DEVD-pNA absorbance 405 nm; Caspase-3 (Homo sapiens), P42574;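 active = activation above the mean of all tested compounds plus 3 SD, cut at about 21% in these data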;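 note: 0% = DMSO alone and 100% = DMSO wells spiked with extra 5 µM PC-3 D3A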
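Assay system – Procaspase-3 D3A mutant, all three cleavage aspartates alanine · Controls – DMSO-only low control, 5 µM PC-3 D3A high control · Schedule – 1 h compound preincubation, 2 h substrate hydrolysis at 25 °C · Signal – 405 nm absorbance of p-nitroaniline, reads at 0 and 120 min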
NR3A LBD binder = binders of NR3A ligand-binding domain, primary screen, biophysical, differential scanning fluorimetry, uHTS. Glutamate receptor ionotropic, NMDA 3A (GRIN3A) ligand-binding domain. NR3A LBD differential scanning fluorimetry, Tm shift; 0% = protein alone, 100% = glycine-bound protein. Tm shift relative to glycine control, % at 25 µM. 340,000 tested, 2.5% active;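 active = melting temperature shift of at least 10% of the positive control shift, at one fixed dose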
aDG glyco act = activators of alpha-DG glycosylation, primary screen, uHTS, Pro5-aDG cells, AlphaScreen | alpha-DG glycosylation AlphaScreen (IIH6); 0% Pro5, 100% B10-LARGE cell signal | activation, % at 10 µM | 360,000 tested, 0.22% active;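 active = activation of at least 8% versus controls, or a plate z-score of at least 8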;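 note: Pro5 are CHO cells carrying HIG-tagged alpha-DG that lacks glycosylation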
MPTP inh = mitochondrial permeability transition pore inhibitors, primary screen, biochemical, isolated mouse mitochondria, absorbance; inhibition, % at 10 µM; 360,000 tested, 1.4% active; Ca2+ swelling absorbance, 30 min;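 active = inhibition of 50% or more, scaled per plate between neutral and stimulator controls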;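 note: 0% = DMSO wells given calcium and 100% = 1 mM EGTA wells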
proCasp7 act = procaspase-7 activators, primary screen, counter-screen for procaspase-3 activator project, biochemical, absorbance, HTS, human; Caspase-7 (Homo sapiens), P55210; recombinant procaspase-7, Ac-DEVD-pNA absorbance 405 nm; D23A/D198A/D206A triple mutant, cannot self-cleave; scale: DMSO 0, 5 µM enzyme 100; activation, % at 8.5 µM; 330,000 tested, 0.093% active;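 active = percent activation above the screen-wide mean plus 3 SD, cut at about 25% in these data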
Target sequence (P55210 whole entry D23A/D198A/D206A): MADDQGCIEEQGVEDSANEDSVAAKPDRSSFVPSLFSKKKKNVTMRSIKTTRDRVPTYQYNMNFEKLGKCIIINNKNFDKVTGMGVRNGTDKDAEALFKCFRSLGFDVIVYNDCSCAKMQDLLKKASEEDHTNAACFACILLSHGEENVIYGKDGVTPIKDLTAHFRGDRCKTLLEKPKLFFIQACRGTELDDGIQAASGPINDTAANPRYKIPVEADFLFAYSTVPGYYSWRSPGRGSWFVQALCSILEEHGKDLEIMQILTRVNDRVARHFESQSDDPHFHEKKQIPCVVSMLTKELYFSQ
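Test system: Procaspase-7 triple mutant (PC-7 D3A). Also added: Ac-DEVD-pNA substrate, 400 µM as added. Schedule: 1 h enzyme–compound preincubation and 2 h substrate reaction, both 25 °C. Signal: p-Nitroaniline absorbance at 405 nm, read at 0 and 120 min. Control set: low DMSO alone, high DMSO plus 5 µM PC-7.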
PC3 D3A act = procaspase-3 activators, counter-screen for dual procaspase-3/7 activator project, biochemical, absorbance, PC-3 D3A mutant, human; activation, % at 8.5 µM; 290 tested, under 10 active; recombinant PC-3 D3A, Ac-DEVD-pNA absorbance 405 nm; aspartates 9, 28, 175 changed to alanine; 100% = enzyme control; shares compounds with proCasp7 act; AID 493114, 2011;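 active = mean percent activation across triplicates above a set limit taken from the earlier primary procaspase-3 screen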;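 note: 0% = DMSO wells and 100% = DMSO wells with 5 µM added PC-3 D3A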
PC7 dual conf = activation of procaspase-7 enzyme – biochemical, absorbance, human, dual procaspase-3/-7 activator project, confirmation; activation, % at 8.5 µM; recombinant procaspase-7, Ac-DEVD-pNA absorbance 405 nm; D23A/D198A/D206A mutant that cannot self-cleave; 290 tested, under 10 active; AID 493115, 2011; shares compounds with proCasp7 act;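 active = mean activation above a set limit carried over from the earlier primary screen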;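 note: 0% = DMSO only and 100% = DMSO with added 5 µM PC-7 enzyme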
Starred values were filed as active, the others as inactive; nt = no result shown. Compounds with a hit are over-represented: about 3.7% of the library has one in this group of screens.

SMILES | proCasp3 act | NR3A LBD binder | aDG glyco act | MPTP inh | proCasp7 act | PC3 D3A act | PC7 dual conf
COc1ccc(C(=O)N/N=C/c2cc(Br)ccc2O)cc1OC | -57 | -33 | 0 | 6 | -40 | nt | nt
Clc1ccc(CNC2CCN(Cc3ccccc3)CC2)cc1 | -6 | 1 | 0 | 1 | -4 | nt | nt
CC(=O)c1ccc(N/C=C\C(=O)c2ccc(C)cc2)cc1 | 3 | -8 | 2 | -1 | -7 | nt | nt
CCN(C(=O)COC(=O)c1cc(Cl)ccc1OC)c1c(N)n(Cc2ccccc2)c(=O)[nH]c1=O | 9 | -1 | 0 | 0 | 5 | nt | nt
O=C(N/N=C/c1ccccc1[N+](=O)[O-])c1ccc2nc[nH]c2c1 | -3 | 1 | 0 | 2 | -4 | nt | nt
CC(C)c1c(C(=O)N/N=C/c2ccncc2)nnn1-c1nonc1N | 0 | -11 | 0 | 2 | -2 | nt | nt
COCC1OC(OC(C)C(O)c2cnc3nc(N)[nH]c(=O)c3n2)C(O)C(OC)C1O (stereo unspecified) | nt | nt | 0 | -2 | nt | nt | nt
CCCN(CC(=O)Nc1ccc(Cl)cc1Cl)C(=O)/C=C/c1cc(OC)ccc1OC | 13 | -3 | 0 | 1 | 37* | -8 | -7
COc1ccc(C2C3=C(CC(C)(C)CC3=O)Nc3c2c(=O)[nH]c(=O)n3Cc2ccccc2)cc1 (stereo unspecified) | 12 | 0 | 0 | -1 | 29* | -30 | -34
COc1cccc(N(C(=O)c2snc(C(N)=O)c2N)C(C(=O)NCc2ccccc2)c2ccc(O)cc2)c1 (stereo unspecified) | 33* | -5 | 0 | 0 | 79* | -4 | -11
Cc1c(Cc2ccccc2)c(=O)oc2cc(O)ccc12 | 25* | -5 | 0 | 12 | 27* | -31 | -36
COc1ccc([C@H]2C[C@H](n3cc(COC(=O)c4ccccc4)nn3)[C@@H](O)CN2CC2CCCCC2)cc1 | nt | nt | 0 | 1 | nt | nt | nt
COc1ccc(-n2nnnc2C(c2cccs2)N2CCN(C/C=C/c3ccccc3)CC2)cc1 (stereo unspecified) | nt | nt | 3 | 3 | nt | nt | nt
COc1cccc(NC(=O)C(NCC(C)(C)CN(C)C)c2ccccc2)c1 (stereo unspecified) | -3 | 2 | 0 | -1 | 4 | nt | nt
C=CCOC(=O)C1=C(C)NC(SCC)=C(C#N)C1c1ccc(Cl)cc1 (stereo unspecified) | 18 | 2 | 0 | 4 | 26* | 5 | 6
COc1ccc(C2CC(c3cccc(C(F)(F)F)c3)=NN2c2ccc(S(N)(=O)=O)cc2)cc1 (stereo unspecified) | 44* | 28* | 3 | 0 | 53* | -30 | -35
COc1ccccc1NC(=O)Nc1ccc2c(c1)CCC2 | -4 | 3 | 0 | -1 | 4 | nt | nt
O=C(c1cc2c(s1)-c1ccccc1OC2)N1CCc2ccccc2C1 | 12 | 3 | 2 | 0 | 27* | 3 | 2
Cc1ccccc1N(C(=O)c1snc(C(N)=O)c1N)C(C(=O)NCc1ccccc1)c1ccc(O)cc1 (stereo unspecified) | -98 | -19 | 0 | 1 | 40* | -28 | -35
CSc1ccc(S(=O)(=O)N2CCC(C(=O)N3CCc4ccccc4C3)CC2)cc1 | 7 | 1 | 0 | -2 | 3 | nt | nt
COc1ccc(C2CC(c3ccccc3)=NN2c2ccc(C(N)=O)cc2)cc1 (stereo unspecified) | 30* | -4 | 0 | 0 | 38* | -29 | -36
